From ChEMBL document CHEMBL3286099, “Synthesized quercetin derivatives stimulate melanogenesis in B16 melanoma cells by influencing the expression of melanin biosynthesis proteins MITF and p38 MAPK” (Bioorg Med Chem, 2014)

Experiments:
B16-F0 [1] = assay: Intracellular melanogenesis-stimulating activity in mouse B16F0 cells at 25 uM after 72 hrs by spectrophotometry relative to control; type: functional
How it was run: (§1)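 Cells were seeded at 5.0 × 10⁴ cells/well, adhered for 24 h, then treated with compound for 72 h. After a PBS wash, cells were lysed in 1 M NaOH at 100 °C for 30 min to solubilize melanin. Lysate absorbance at 405 nm served as the intracellular melanin index, expressed as % of DMSO control. Experiments were done twice.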

B16-F0 [2] = assay: Intracellular melanogenesis-stimulating activity in mouse B16F0 cells at 12.5 uM after 72 hrs by spectrophotometry relative to control; type: functional; how it was run: as §1
B16-F0 [3] = assay: Intracellular melanogenesis-stimulating activity in mouse B16F0 cells at 6.25 uM after 72 hrs by spectrophotometry relative to control; type: functional; how it was run: as §1
B16-F0 [4] = assay: Extracellular melanogenesis-stimulating activity in mouse B16F0 cells at 25 uM after 72 hrs by spectrophotometry relative to control; type: functional
How it was run: (§2)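 B16-F0 cells in DMEM with 10% FBS were seeded at 5.0 × 10⁴ cells/well and adhered for 24 h. They were treated for 72 h at 200–10 µM or 50–6.25 µM, depending on compound series. Absorbance of the collected culture medium at 510 nm gave extracellular melanin, expressed as % of DMSO-treated control. Experiments were done twice.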

B16-F0 [5] = assay: Extracellular melanogenesis-stimulating activity in mouse B16F0 cells at 12.5 uM after 72 hrs by spectrophotometry relative to control; type: functional; how it was run: as §2
B16-F0 [6] = assay: Extracellular melanogenesis-stimulating activity in mouse B16F0 cells at 6.25 uM after 72 hrs by spectrophotometry relative to control; type: functional; how it was run: as §2
[7] = Cytotoxicity against mouse B16F0 cells assessed as cell viability at 25 uM after 72 hrs by MTT assay; type: cell-based; conditions: read-out: Activity
How it was run: (§3)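 B16-F0 cells were seeded at 5.0 × 10⁴ cells/well and allowed to adhere for 24 h at 37 °C. They were exposed for 72 h to compound at 200–10 µM or 50–6.25 µM, depending on compound series. MTT (5 mg/mL stock in PBS) was added for 4 h at 37 °C in 5% CO₂, then dissolved in isopropanol/0.04 N HCl and read at 590 nm. Viability is % of DMSO control; experiments were done twice.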

[8] = Cytotoxicity against mouse B16F0 cells assessed as cell viability at 12.5 uM after 72 hrs by MTT assay; type: cell-based; conditions: read-out: Activity; how it was run: as §3
[9] = Cytotoxicity against mouse B16F0 cells assessed as cell viability at 6.25 uM after 72 hrs by MTT assay; type: cell-based; conditions: read-out: Activity; how it was run: as §3
B16-F0 [10] = assay: Intracellular melanogenesis-stimulating activity in mouse B16F0 cells at 200 uM after 72 hrs by spectrophotometry relative to control; type: functional
B16-F0 [11] = assay: Intracellular melanogenesis-stimulating activity in mouse B16F0 cells at 100 uM after 72 hrs by spectrophotometry relative to control; type: functional
B16-F0 [12] = assay: Intracellular melanogenesis-stimulating activity in mouse B16F0 cells at 10 uM after 72 hrs by spectrophotometry relative to control; type: functional
B16-F0 [13] = assay: Extracellular melanogenesis-stimulating activity in mouse B16F0 cells at 200 uM after 72 hrs by spectrophotometry relative to control; type: functional; how it was run: as §2
B16-F0 [14] = assay: Extracellular melanogenesis-stimulating activity in mouse B16F0 cells at 100 uM after 72 hrs by spectrophotometry relative to control; type: functional; how it was run: as §2
B16-F0 [15] = assay: Extracellular melanogenesis-stimulating activity in mouse B16F0 cells at 10 uM after 72 hrs by spectrophotometry relative to control; type: functional; how it was run: as §2
[16] = Cytotoxicity against mouse B16F0 cells assessed as cell viability at 200 uM after 72 hrs by MTT assay; type: cell-based; conditions: read-out: Activity; how it was run: as §3
[17] = Cytotoxicity against mouse B16F0 cells assessed as cell viability at 100 uM after 72 hrs by MTT assay; type: cell-based; conditions: read-out: Activity; how it was run: as §3
[18] = Cytotoxicity against mouse B16F0 cells assessed as cell viability at 10 uM after 72 hrs by MTT assay; type: cell-based; conditions: read-out: Activity; how it was run: as §3
B16-F0 [19] = assay: Intracellular melanogenesis-stimulating activity in mouse B16F0 cells after 72 hrs by spectrophotometry relative to control; type: functional, cell-based; how it was run: as §1
B16-F0 [20] = assay: Intracellular melanogenesis-stimulating activity in mouse B16F0 cells at 50 uM after 72 hrs by spectrophotometry relative to control; type: functional; how it was run: as §1
B16-F0 [21] = assay: Extracellular melanogenesis-stimulating activity in mouse B16F0 cells at 50 uM after 72 hrs by spectrophotometry relative to control; type: functional; how it was run: as §2
[22] = Cytotoxicity against mouse B16F0 cells assessed as cell viability at 50 uM after 72 hrs by MTT assay; type: cell-based; conditions: read-out: Activity; how it was run: as §3

| Compound | Activity (B16-F0 [1]) [%] | Activity (B16-F0 [2]) [%] | Activity (B16-F0 [3]) [%] | Activity (B16-F0 [4]) [%] | Activity (B16-F0 [5]) [%] | Activity (B16-F0 [6]) [%] | viability at 72 h, 25 µM [7] [%] | viability at 72 h, 12.5 µM [8] [%] | viability at 72 h, 6.25 µM [9] [%] | Activity (B16-F0 [10]) [%] | Activity (B16-F0 [11]) [%] | Activity (B16-F0 [12]) [%] | Activity (B16-F0 [13]) [%] | Activity (B16-F0 [14]) [%] | Activity (B16-F0 [15]) [%] | viability at 72 h, 200 µM [16] [%] | viability at 72 h, 100 µM [17] [%] | viability at 72 h, 10 µM [18] [%] | Activity (B16-F0 [19]) | also measured |
| --- | --- | --- | --- | --- | --- | --- | --- | --- | --- | --- | --- | --- | --- | --- | --- | --- | --- | --- | --- | --- |
| COc1cc(O)c2c(=O)c(OC)c(-c3ccc(O)c(O)c3)oc2c1 | 187.6 | 171.2 | 134 | 265.5 | 304.3 | 222.8 | 54.1 | 60.4 | 80.4 | – | – | – | – | – | – | – | – | – | – | – |
| O=c1c(O[C@@H]2O[C@H](CO)[C@@H](O[C@@H]3O[C@H](CO)[C@@H](O)[C@H](O)[C@H]3O)[C@H](O)[C@H]2O)c(-c2ccc(O)c(O)c2)oc2cc(O)cc(O)c12 | – | – | – | – | – | – | – | – | – | 176 | 126.8 | 102.6 | 85.2 | 91 | 83.3 | 81.1 | 93.2 | 99.6 | Dose-dependent effect | – |
| O=c1c(O[C@@H]2O[C@H](CO)[C@@H](O[C@@H]3O[C@H](CO)[C@@H](O)[C@H](O)[C@H]3O)[C@H](O)[C@H]2O)c(-c2ccc(O[C@@H]3O[C@H](CO)[C@@H](O)[C@H](O)[C@H]3O)c(O)c2)oc2cc(O)cc(O)c12 | – | – | – | – | – | – | – | – | – | 190.5 | 151.5 | 137 | 125.5 | 116 | 99.7 | 74.8 | 86.8 | 90 | Dose-dependent effect | – |
| CC(=O)Oc1c(-c2ccc(O)c(O)c2)oc2cc(O)cc(O)c2c1=O | 114.3 | 99 | – | 102.6 | 87.6 | – | 120 | 110 | – | – | – | – | – | – | – | – | – | – | – | Activity (B16-F0 [20]): 104.6%; Activity (B16-F0 [21]): 126.6%; viability at 72 h, 50 µM [22]: 110% |
| CC(=O)OC[C@H]1O[C@@H](Oc2c(-c3ccc(O)c(O)c3)oc3cc(O)cc(O)c3c2=O)[C@H](OC(C)=O)[C@@H](OC(C)=O)[C@@H]1OC(C)=O | 121.4 | 122.4 | – | 101.5 | 89.3 | – | 102 | 114 | – | – | – | – | – | – | – | – | – | – | – | Activity (B16-F0 [20]): 148.4%; Activity (B16-F0 [21]): 96.1%; viability at 72 h, 50 µM [22]: 104% |
| O=c1c(O[C@@H]2O[C@H](CO)[C@@H](O)[C@H](O)[C@H]2O)c(-c2ccc(O)c(O)c2)oc2cc(O)cc(O)c12 [ISOQUERCETIN] | – | – | – | – | – | – | – | – | – | 206.9 | 157.1 | 116.3 | 86.1 | 85.1 | 91 | 68.4 | 80.9 | 105 | Dose-dependent effect | – |
| COc1cc(O)c2c(=O)c(O)c(-c3ccc(OC)c(O)c3)oc2c1 [OMBUINE] | 100.5 | 106.1 | 110.2 | 100.1 | 98 | 100.5 | 101 | 101 | 99.7 | – | – | – | – | – | – | – | – | – | – | – |
| COc1cc(O)c2c(=O)c(O)c(-c3ccc(O)c(O)c3)oc2c1 [RHAMNETIN] | 75.8 | 87.6 | 102.4 | 114.3 | 105.2 | 105.5 | 91.6 | 99.4 | 92.7 | – | – | – | – | – | – | – | – | – | – | – |
| COc1ccc(-c2oc3cc(O)cc(O)c3c(=O)c2O)cc1O [TAMARIXETIN] | 106.9 | 133.5 | 125.6 | 97.9 | 95.1 | 97.5 | 101 | 103 | 104 | – | – | – | – | – | – | – | – | – | – | – |
